ChEMBL document CHEMBL4017510, “Nitazoxanide Analogs Require Nitroreduction for Antimicrobial Activity in Mycobacterium smegmatis” (J Med Chem, 2017)
pIC50: −log10 of the molar value. In brackets after ≈: the same amount, converted by molar mass. Activity calls are given as the source filed them.

Columns and labels:
[1] = tested on: Mycolicibacterium smegmatis; assay: Antibacterial activity against Mycobacterium smegmatis harboring 126E6 mutant measured after 24 hrs by resazurin microdilution assay; type: functional
How it was run: (§1)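 Two-fold drug dilutions in 96-well plates with species-appropriate medium. Each well receives an inoculum of about 1 × 10^3 UFC. Each plate has a no-drug growth control and a no-bacteria medium control. Resazurin is added to 0.003% final. Incubation time and temperature vary by species. MIC is the lowest concentration preventing the blue-to-pink (resorufin) colour change.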

[2] = tested on: Mycobacterium tuberculosis; assay: Antibacterial activity against Mycobacterium tuberculosis H37Rv after 7 days by resazurin microdilution assay; type: functional; settings: 168 h; how it was run: as §1
Mycolicibacterium aurum [3] = assay: Antibacterial activity against Mycobacterium aurum after overnight incubation by resazurin microdilution assay; type: functional
How it was run: (§2)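 Mycobacteria were cultured in Middlebrook 7H9 with ADC and glycerol, at 32 °C for M. marinum (4 days) or with overnight incubation for M. aurum. Resazurin microdilution used 2-fold dilutions and about 1 × 10^3 UFC per well, with growth and medium controls. Resazurin 0.003% final. MIC defined as the lowest concentration preventing the blue-to-pink change.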

Mycobacterium marinum = assay: Antibacterial activity against Mycobacterium marinum after 4 days by resazurin microdilution assay; type: functional; settings: 96 h; how it was run: as §2
[4] = tested on: Mycolicibacterium smegmatis; assay: Antibacterial activity against Mycobacterium smegmatis MC2 155 by resazurin microdilution assay; type: functional; settings: str. MC2 155; how it was run: as §1
Mycobacterium avium = assay: Antibacterial activity against Mycobacterium avium after 7 days by resazurin microdilution assay; type: functional; settings: 168 h; how it was run: as §1
Escherichia coli = assay: Antibacterial activity against Escherichia coli after 6 hrs by resazurin microdilution assay; type: functional
How it was run: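 Clinical isolate of E. coli in Mueller−Hinton broth at 37 °C, 6 h incubation. Two-fold dilution series in 96-well plates with about 1 × 10^3 UFC per well. Growth and medium-only controls were run. Resazurin at 0.003% final. MIC taken as the lowest concentration blocking reduction of resazurin (blue) to resorufin (pink).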

Streptococcus agalactiae = assay: Antibacterial activity against Streptococcus agalactiae NEM316 by resazurin microdilution assay; type: functional
How it was run: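 S. agalactiae NEM316 in Todd−Hewitt broth at 37 °C. Compounds were tested as 2-fold dilutions in 96 wells with an inoculum of about 1 × 10^3 UFC per well. Controls without antibiotic or without bacteria were included. Resazurin 0.003% final. MIC was the lowest concentration preventing the color change from blue to pink.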

Staphylococcus aureus = assay: Antibacterial activity against Staphylococcus aureus by resazurin microdilution assay; type: functional
How it was run: (§3)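 Clinical isolates were grown at 37 °C in Mueller−Hinton broth. Two-fold dilutions were made in 96-well plates and inoculated with about 1 × 10^3 UFC per well. Growth controls (no antibiotic) and medium controls (no bacteria) were included. Resazurin was added to 0.003% final. MIC was the lowest concentration that prevented the blue-to-pink color change.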

Pseudomonas aeruginosa = assay: Antibacterial activity against Pseudomonas aeruginosa by resazurin microdilution assay; type: functional; how it was run: as §3
Klebsiella aerogenes = assay: Antibacterial activity against Enterobacter aerogenes by resazurin microdilution assay; type: functional; how it was run: as §3
Klebsiella pneumoniae = assay: Antibacterial activity against Klebsiella pneumoniae by resazurin microdilution assay; type: functional; how it was run: as §3
Mycolicibacterium aurum [5] = assay: Growth inhibition of Mycobacterium aurum at 0.4 uM after overnight incubation by resazurin microdilution assay relative to control; type: functional; settings: read-out: GI
How it was run: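 Single-concentration screen at 0.15 μg/mL (average 0.4 μM). M. aurum (20-fold dilution of an OD600 0.2–0.3 culture) was grown in 7H9 with 0.1% casitone, 0.5% glycerol, OADC and 0.002% resazurin for 18 h at 37 °C. Read-out was ΔOD (OD570 − OD604). Percent viability was normalized to DMSO (100%) and kanamycin (0%) controls.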

Vero = assay: Cytotoxicity against African green monkey Vero cells; type: cell-based; settings: Chlorocebus sabaeus
[6] = Drug metabolism in Mycobacterium smegmatis 126E6 assessed as NfnB-mediated hydroxyl […] formation after 3 hrs by LC-MS/MS analysis; type: ADME; settings: mycolicibacterium smegmatis
How it was run: (§4)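 M. smegmatis wild type or transposon mutant 126E6 was grown in 7H9 to OD600 0.6 at 37 °C. 5 mL aliquots received 0.3 mg of compound or none and were incubated 3 h. Cultures were sonicated, cleared and filtered (0.45 μm), then mixed with acetonitrile/methanol/water. Analysis was aqueous normal-phase LC with ESI QTOF, reported as ion counts per mL, including the hydroxylamine intermediate (m/z 372.0012).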

[7] = tested on: Mycolicibacterium smegmatis; assay: Antibacterial activity against Mycobacterium smegmatis harboring 126E6 mutant at 51.6 uM measured after 24 hrs by resazurin microdilution assay; type: functional
How it was run: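 Hypersensitivity screen of the M. smegmatis Tn611 transposon mutant collection. Wells receive 2 μL from each mutant in Middlebrook 7H9 with ADC, 0.05% Tween 80, kanamycin and PANTA, with compound at 20 μg/mL final. Drug-free plates serve as growth controls. Plates are incubated 48 h at 37 °C, with resazurin (0.003% final) added at 24 h. Clones failing to grow are scored.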

[8] = tested on: Mycolicibacterium smegmatis; assay: Drug metabolism in Mycobacterium smegmatis assessed as hydroxyl […] formation after 3 hrs by LC-MS/MS analysis; type: ADME; how it was run: as §4

O=C(Nc1ncc([N+](=O)[O-])s1)c1ccccc1OC(F)(F)F
MIC [1]: 19.6 µM (≈ 6.53 µg/mL) | MIC [2]: 75 µM (≈ 25 µg/mL) | MIC (Mycolicibacterium aurum [3]): 4.65 µM (≈ 1.55 µg/mL) | MIC (Mycobacterium marinum): 9 µM (≈ 3 µg/mL) | MIC [4]: 75 µM (≈ 25 µg/mL) | MIC (Mycobacterium avium): 11.7 µM (≈ 3.9 µg/mL) | MIC (Escherichia coli): > 93.6 µM | MIC (Streptococcus agalactiae): > 93.6 µM | MIC (Staphylococcus aureus): 48.8 µM (≈ 16.3 µg/mL) | MIC (Pseudomonas aeruginosa): 93.6 µM (≈ 31.2 µg/mL) | MIC (Klebsiella aerogenes): > 93.6 µM | MIC (Klebsiella pneumoniae): > 93.6 µM | inhibition of growth at 0.4 µM (Mycolicibacterium aurum [5]): > 40%

O=C(Nc1ncc([N+](=O)[O-])s1)c1ccc(Cl)cc1Cl
pIC50 (Vero): < 4.00 | MIC [1]: 18.6 µM (≈ 5.92 µg/mL) | MIC [2]: 78.5 µM (≈ 25 µg/mL) | MIC (Mycolicibacterium aurum [3]): 2.45 µM (≈ 0.779 µg/mL) | MIC (Mycobacterium marinum): 18.8 µM (≈ 5.98 µg/mL) | MIC [4]: 78.5 µM (≈ 25 µg/mL) | MIC (Mycobacterium avium): 46.6 µM (≈ 14.8 µg/mL) | MIC (Escherichia coli): > 93 µM | MIC (Streptococcus agalactiae): > 93 µM | MIC (Staphylococcus aureus): 6.2 µM (≈ 1.97 µg/mL) | MIC (Pseudomonas aeruginosa): 93 µM (≈ 29.6 µg/mL) | MIC (Klebsiella aerogenes): > 93 µM | MIC (Klebsiella pneumoniae): > 93 µM | inhibition of growth at 0.4 µM (Mycolicibacterium aurum [5]): > 40%

CCCOc1ccc(C(=O)Nc2ncc([N+](=O)[O-])s2)cc1Br
pIC50 (Vero): < 4.00 | MIC [1]: 10.1 µM (≈ 3.9 µg/mL) | MIC [2]: 77.6 µM (≈ 30 µg/mL) | MIC (Mycolicibacterium aurum [3]): 1 µM (≈ 0.386 µg/mL) | MIC (Mycobacterium marinum): 4.03 µM (≈ 1.56 µg/mL) | MIC [4]: > 129 µM | MIC (Mycobacterium avium): 77.7 µM (≈ 30 µg/mL) | MIC (Escherichia coli): > 129 µM | MIC (Streptococcus agalactiae): > 129 µM | MIC (Staphylococcus aureus): 2.33 µM (≈ 0.9 µg/mL) | MIC (Pseudomonas aeruginosa): > 129 µM | MIC (Klebsiella aerogenes): > 129 µM | MIC (Klebsiella pneumoniae): > 129 µM | Drug metabolism [6]: Metabolite_Detected | inhibition of growth at 0.4 µM (Mycolicibacterium aurum [5]): > 40% | Activity [7]: Active | Drug metabolism [8]: Metabolite_Notdetected
